Where “and” joins values, the source holds several entries; their conditions need not be identical. Equal entries are not always repeated. Marks after values point to notes of the source that are not given here.
Key:
[1] = tested on: hamster oviduct infundibular smooth muscle; experiment: Infundibular smooth muscle contraction assay, hamster oviduct explants in vitro; assay type: cell-based, golden hamster (Mesocricetus auratus); conditions: for LOAEL, Contraction Rate: lowest observable adverse effect level, hamster infundibulum in EBSS-H with 0.1% BSA, n = 4 infundibula; for Efficacy, Contraction Rate: mean percentage of inhibition at the LOAEL; for LOAEL, infundibular smooth muscle contraction: as stated in the abstract
[2] = tested on: hamster oviduct (infundibulum) cilia; experiment: Ciliary beat frequency assay, hamster oviductal explants in vitro; assay type: cell-based, golden hamster (Mesocricetus auratus); conditions: for Efficacy, Ciliary Beat Frequency: mean percentage of inhibition at the LOAEL
[3] = tested on: hamster oviduct (infundibulum); experiment: Oocyte pickup rate assay, hamster oviduct explants in vitro; assay type: cell-based, golden hamster (Mesocricetus auratus); conditions: for Efficacy, Oocyte Pickup Rate: mean percentage of inhibition at the LOAEL
In short: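 Female golden hamsters were primed with 25 IU PMSG on estrous day 1 and 25 IU hCG on day 3, then killed with CO2 about 12 h later. On infundibulum explants, transit time of an oocyte-cumulus complex (OCC) along a fixed path was timed, 6–10 times each in EBSS-H/0.1% BSA control, one test dose (10-13–10-5 M screen; ANOVA), and recovery. The LOAEL was repeated to n = 4 infundibula, and efficacy was taken as mean % inhibition there.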

rats = conditions: dose-dependent; cited from earlier work
female mice = conditions: due to effects on adrenal function; cited from earlier work
male rats = conditions: cited from earlier work
[4] = tested on: chick chorioallantoic membrane (CAM); conditions: due to inhibition of DNA synthesis; cited from earlier work
[5] = lowest observable adverse effect level, hamster infundibulum in EBSS-H with 0.1% BSA, n = 4 infundibula
[6] = more inhibitory than pyridine, pyridine data ref 16

SMILES | LOAEL, Contraction Rate [1] | Efficacy, Contraction Rate [1] | LOAEL, Ciliary Beat Frequency [2, 5] | Efficacy, Ciliary Beat Frequency [2] | Efficacy, Oocyte Pickup Rate [3] | LOAEL, infundibular smooth muscle contraction [1] | LOAEL, Ciliary Beat Frequency ([2]; as stated in the abstract) [picomolar] | LOAEL, oocyte pickup rate ([3]; as stated in the abstract) [picomolar] | further results
Cc1cnc(C)c(C)n1 [2,3,5-trimethylpyrazine] | 10^-9 M | 58% | 10^-9 M | 18% | 10% |  |  |  | 
Cc1cnc(C)cn1 [2,5-dimethylpyrazine] | 10^-9 M | 40% | 10^-8 M | 34% | 10* % |  |  |  | Effect on uterine weight (rats): caused a decrease in uterine weight; Effect on onset of puberty (female mice): delayed the onset of puberty; Efficacy, Oocyte Pickup Rate ([3]; listed as 2,5-Dimethylpyrazine): 9.9%
Cc1cncc(C)n1 [2,6-dimethylpyrazine] | 10^-7 M | 85*** % | 10^-6 M | 5** % | 3.5% and 3** % |  |  |  | Efficacy, Contraction Rate ([1]; listed as 2,6-Dimethylpyrazine): 85%; LOAEL, oocyte pickup rate [3, 5]: 10^-9 M
CCc1cnccn1 [2-ethylpyrazine] |  | 38% |  | 3** % | 45* % | 1 picomolar | 1 | 10 | Decrease of LOAEL in the smooth muscle contraction assay relative to pyrazine [1]: 1000 fold
COc1nccnc1C [2-methoxy-3-methylpyrazine] |  | 17** % | 10^-9 M | 18% | 13% |  |  |  | Efficacy, Contraction Rate ([1]; listed as 2-Methoxy-3-methylpyrazine): 17%
Cc1cnccn1 [2-methylpyrazine] |  | 61** % |  | 11* % | 43* % | 10 picomolar | 1 | 10 | Decrease of LOAEL in the smooth muscle contraction assay relative to pyrazine [1]: 100 fold
Cc1cnc(C)c(S)n1 [3,6-dimethylpyrazine-2-thiol] |  |  |  |  |  |  |  |  | Effect on prostate and seminal vesicle weights (male rats): caused a decrease in prostate and seminal vesicle weights
c1cnccn1 [pyrazine] | 10^-9 M | 40% |  | 25% | 29% | 1 nM | 1 | 10 | Inhibitory potency relative to pyridine, infundibular smooth muscle contraction [1, 6]: at least 1 million; Inhibitory potency relative to pyridine, ciliary beat frequency [2, 6]: at least 1 million; LOAEL dose, oocyte pickup rate assay ([3]; LOAEL expressed in ppb for comparison with food levels): 4 ppb; Inhibitory potency relative to pyridine, oocyte pickup rate [3, 6]: at least 1 million; Effect on CAM and embryo growth [4]: inhibited both CAM and embryo growth at picomolar doses

Reference: PMC428586 (Reproductive biology and endocrinology : RB&E, 2004)
